Test results from ChEMBL document CHEMBL4184228, “Reversed isoniazids: Design, synthesis and evaluation against Mycobacterium tuberculosis” (Bioorg Med Chem, 2018).
Converted amounts (≈) assume the structure as drawn. The source made the active and inactive calls.

Legend:
[1] = Cytotoxicity against human THP1 cells assessed as decrease in cell viability after 24 hrs by MTT assay; type: cell-based; conditions: THP-1 cells
How it was run: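 THP-1 cells at 1.5 x 10^4/well are exposed to a range of compound concentrations for 24 h. MTT is then added for 4 h at 37°C, followed by solubilisation buffer for 30 min. A570 is read. Cytotoxicity % = 100 − [100 × (OD with drug/OD without drug)]. An IC20 cut-off is used to set concentrations for the macrophage work.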

[2] = test system: Mycobacterium tuberculosis; assay: Antimycobacterial activity against XDR Mycobacterium tuberculosis isolate X_60 by two fold serial dilution based fluorescence assay; type: functional
How it was run: (§1)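 MGIT 960 (BACTEC) broth assay in 7H9 with 1% OADC and 0.05% Tween 80. Compounds are 10 mM DMSO stocks, two-fold serially diluted, final DMSO ≤1.2%, top concentration 10 µM. Tubes incubated at 37°C with growth units read daily. MIC99 is set against a 1% drug-free growth control tube.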

[3] = test system: Mycobacterium tuberculosis; assay: Antimycobacterial activity against XDR Mycobacterium tuberculosis isolate TT149 at 10 uM by two fold serial dilution based fluorescence assay; type: functional; how it was run: as §1
[4] = test system: Mycobacterium tuberculosis; assay: Antimycobacterial activity against XDR Mycobacterium tuberculosis isolate X_3 at 10 uM by two fold serial dilution based fluorescence assay; type: functional; how it was run: as §1
[5] = test system: Mycobacterium tuberculosis; assay: Antimycobacterial activity against XDR Mycobacterium tuberculosis isolate X_61 by two fold serial dilution based fluorescence assay; type: functional; how it was run: as §1
[6] = test system: Mycobacterium tuberculosis; assay: Antimycobacterial activity against Mycobacterium tuberculosis H37Rv by two fold serial dilution based fluorescence assay; type: functional; how it was run: as §1
[7] = test system: CHO; assay: Cytotoxicity against CHO cells; type: cell-based; conditions: Cricetulus griseus

Compound	IC20 at 24 h [1] [µM]	MIC99 [2] [µM]	Activity [3]	Activity [4]	MIC99 [5] [µM]	MIC99 [6] [µM]	IC50 [7] [µM]	MIC99 [3] [µM]	MIC99 [4] [µM]
CN(C)CCCN1c2ccccc2Sc2ccc(Cl)cc21 [CHLORPROMAZINE]	4								
O=C(NNCCCN1CCC(N2c3ccccc3Sc3ccccc32)CC1)c1ccncc1		> 10	inactive	inactive	2.5 (≈ 1.15 µg/mL)	5 (≈ 2.3 µg/mL)	122		
O=C(NNCCCN1CCN(C(c2ccccc2)c2ccccc2)CC1)c1ccncc1		> 10	inactive	inactive	5 (≈ 2.15 µg/mL)	5 (≈ 2.15 µg/mL)	48.1		
O=C(NNCCCN1c2ccccc2Sc2ccc(Cl)cc21)c1ccccc1	> 100		inactive	inactive		> 10			
O=C(NNCCCN1c2ccccc2Sc2ccccc21)c1ccccc1	> 100		inactive	inactive		> 10			
O=C(NNCCCN1CCN(C(c2ccccc2)(c2ccccc2)c2ccccc2)CC1)c1ccncc1		2.5 (≈ 1.26 µg/mL)	inactive	inactive	2.5 (≈ 1.26 µg/mL)	1.25 (≈ 0.632 µg/mL)	97.6		
NNC(=O)c1ccncc1 [ISONIAZID]	> 100	> 10			2.5 (≈ 0.343 µg/mL)	0.73 (≈ 0.1 µg/mL)	> 100	> 10	> 10
O=C(NNCCCN1c2ccccc2Sc2ccccc21)c1ccncc1	> 100		inactive	inactive		1 (≈ 0.376 µg/mL)			
O=C(NNCCCN1c2ccccc2Sc2ccc(Cl)cc21)c1ccncc1	24.4		inactive	inactive		0.25 (≈ 0.103 µg/mL)			
O=C(NNCCCN1CCC(=C2c3ccccc3C=Cc3ccccc32)CC1)c1ccncc1		> 10	inactive	inactive	5 (≈ 2.25 µg/mL)	1.25 (≈ 0.563 µg/mL)	148		
O=C(NNCCCNCCCN1c2ccccc2Sc2ccc(Cl)cc21)c1ccncc1			inactive	inactive		5 (≈ 2.34 µg/mL)			
O=C(NNCCCN1CCC(=C2c3ccccc3Sc3ccc(Cl)cc32)CC1)c1ccncc1		> 10	inactive	inactive	2.5 (≈ 1.23 µg/mL)	0.625 (≈ 0.307 µg/mL)	296		
O=C(NNCCCN1CCN(C2c3ccccc3CCc3ccccc32)CC1)c1ccncc1			inactive	inactive		5 (≈ 2.28 µg/mL)			
O=C(NNCCCNCCCN1c2ccccc2Sc2ccccc21)c1ccncc1			inactive	inactive		5 (≈ 2.17 µg/mL)			
O=C(NNCCCN1CCC(N2c3ccccc3Sc3ccc(Cl)cc32)CC1)c1ccncc1	2.2	> 10	inactive	inactive	> 10	1 (≈ 0.494 µg/mL)	37.4		
O=C(NNCCCN1c2ccccc2CCc2ccccc21)c1ccncc1	> 100		inactive	inactive		1 (≈ 0.372 µg/mL)			
O=C(NNCCCN1CCC(=C2c3ccccc3Sc3ccccc32)CC1)c1ccncc1		> 10	inactive	inactive	2.5 (≈ 1.14 µg/mL)	1.25 (≈ 0.571 µg/mL)	152		
O=C(NNCCCN1CCN(CC(O)(c2ccccc2)c2ccccc2)CC1)c1ccncc1		> 10	inactive	inactive	5 (≈ 2.3 µg/mL)	1.25 (≈ 0.574 µg/mL)	174		
